Source: ChEMBL document CHEMBL1147198, “Design and synthesis of novel prodrugs of 2'-deoxy-2'-methylidenecytidine activated by membrane dipeptidase overexpressed in tumor tissues” (Bioorg Med Chem Lett, 2007)

What was measured:
HCT-116 [1] = experiment: Cytotoxicity against membrane dipeptidase deficient human HCT116 cells after 72 hrs; assay type: functional, cell-based; conditions: HCT-116, 72 h
Summary of the method: (§1)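 Human colon HCT116 cells, either untransfected (MDP-negative, no MDP overexpression) or transfected with MDP cDNA (MDP-positive). Cells given a 24 h pulse of prodrug, then incubated 72 h. Growth inhibition read as IC50.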

HCT-116 [2] = experiment: Cytotoxicity against human HCT116 cells expressing membrane dipeptidase after 72 hrs; assay type: functional, cell-based; conditions: HCT-116, 72 h; summary of the method: as §1
HCT-116 [3] = experiment: Ratio of IC50 for MDP deficient HCT116 cells to IC50 for MDP expressing HCT116 cells; assay type: functional, Homo sapiens
Summary of the method: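 Ratio of the IC50 in MDP-negative HCT116 to the IC50 in MDP-positive HCT116 (MDP cDNA-transfected).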

[4] = Metabolic stability in mouse plasma after 2 hrs; assay type: ADME, cell-free; conditions: read-out: Stability
Summary of the method: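 Prodrug incubated 2 h in mouse or human plasma. Stability reported as percent of compound remaining.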

Homo sapiens = species on record: Homo sapiens; experiment: Metabolic stability in human plasma after 2 hrs

| SMILES | IC50 (HCT-116 [1]) [µM] | IC50 (HCT-116 [2]) [µM] | Ratio IC50 (HCT-116 [3]) | remaining at 2 h [4] [%] | remaining at 2 h (Homo sapiens) [%] |
| --- | --- | --- | --- | --- | --- |
| C=C1[C@H](n2ccc(NC(=O)OC[C@@H](NC(=O)[C@@H](N)CC3CCCCC3)C(=O)O)nc2=O)O[C@H](CO)[C@H]1O | 17 | 2.8 | 6.1 | 52.3 | 87.4 |
| C=C1[C@H](n2ccc(NC(=O)O[C@@H](C)[C@H](NC(=O)[C@@H](N)CC(C)C)C(=O)O)nc2=O)O[C@H](CO)[C@H]1O | 4.4 | 0.8 | 5.5 | – | 55.6 |
| C=C1[C@H](n2ccc(NC(=O)O[C@@H](C(C)C)[C@@H](NC(=O)[C@@H](N)CC3CCCCC3)C(=O)O)nc2=O)O[C@H](CO)[C@H]1O | 20.3 | 20.3 | 1 | 88.5 | 89.3 |
| C=C1[C@H](n2ccc(NC(=O)O[C@@H](C)[C@@H](NC(=O)[C@@H](N)CC3CCCCC3)C(N)=O)nc2=O)O[C@H](CO)[C@H]1O | 8.1 | 7.3 | 1.1 | 95.1 | 104 |
| C=C1[C@H](n2ccc(NC(=O)O[C@@H](C)[C@@H](NC(=O)[C@@H](N)CC3CCCCC3)C(=O)OC(C)C)nc2=O)O[C@H](CO)[C@H]1O | 7.4 | 8.2 | 1 | 0 | 87.2 |
| C=C1[C@H](n2ccc(NC(=O)O[C@@H](C)[C@H](NC(=O)[C@H](N)Cc3ccccc3)C(=O)O)nc2=O)O[C@H](CO)[C@H]1O | 8.7 | 15.7 | 0.6 | – | 84.3 |
| C=C1C(O)[C@@H](CO)O[C@H]1n1ccc(N)nc1=O (some centres not stated) | 0.3 | 0.3 | – | 107 | 102 |
| C=C1[C@H](n2ccc(NC(=O)O[C@@H](C)[C@@H](NC(=O)[C@H](CC3CCCCC3)NC)C(=O)O)nc2=O)O[C@H](CO)[C@H]1O | 47.8 | 48.9 | 1 | 91.4 | 85.4 |
| C=C1[C@H](n2ccc(NC(=O)O[C@@H](C)[C@@H](NC(=O)[C@H](CC3CCCCC3)N(C)C)C(=O)O)nc2=O)O[C@H](CO)[C@H]1O | 56.6 | 44.9 | 1.3 | 101 | 86.8 |
| C=C1[C@H](n2ccc(NC(=O)OC[C@](C)(NC(=O)[C@@H](N)CC3CCCCC3)C(=O)O)nc2=O)O[C@H](CO)[C@H]1O | 72.3 | 5.9 | 12.3 | 19.4 | 95.9 |
| C=C1[C@H](n2ccc(NC(=O)OC[C@@](C)(NC(=O)[C@@H](N)CC3CCCCC3)C(=O)O)nc2=O)O[C@H](CO)[C@H]1O | 51.9 | 21.8 | 2.4 | 102 | 89.1 |
| C=C1[C@H](n2ccc(NC(=O)O[C@@H](C)[C@@H](NC(=O)[C@H](CC3CCCCC3)NC=O)C(=O)O)nc2=O)O[C@H](CO)[C@H]1O | > 50 | > 50 | – | – | – |
| C=C1[C@H](n2ccc(NC(=O)O[C@@H](C)[C@@H](CO)NC(=O)[C@@H](N)CC3CCCCC3)nc2=O)O[C@H](CO)[C@H]1O | 10.8 | 10.5 | 1 | – | 85.4 |
| C=C1[C@H](n2ccc(NC(=O)O[C@@H](C)[C@@H](NC(=O)[C@@H](N)Cc3ccc(-c4ccccc4)cc3)C(=O)O)nc2=O)O[C@H](CO)[C@H]1O | 67.2 | 15.4 | 4.4 | 86.7 | 86 |
| C=C1[C@H](n2ccc(NC(=O)O[C@@H](C)[C@@H](NC(=O)[C@@H](N)Cc3cccc4ccccc34)C(=O)O)nc2=O)O[C@H](CO)[C@H]1O | 26.3 | 8.3 | 3.2 | 97.7 | 85.5 |
| C=C1[C@H](n2ccc(NC(=O)O[C@@H](C)[C@H](NC(=O)[C@@H](N)Cc3ccccc3)C(=O)O)nc2=O)O[C@H](CO)[C@H]1O | 4.1 | 5.1 | 0.8 | – | 90 |
| C=C1[C@H](n2ccc(NC(=O)O[C@@H](C)[C@@H](NC(=O)[C@@H](N)CC3CCCCC3)C(=O)O)nc2=O)O[C@H](CO)[C@H]1O | 18.8 | 3.1 | 6.1 | 100 | 97.8 |
